{"source": "ChEMBL document CHEMBL4130635", "about": "“2,4-Diaminoquinazolines as Dual Toll-like Receptor (TLR) 7/8 Modulators for the Treatment of Hepatitis B Virus” (J Med Chem, 2018)", "key": {"[1]": {"experiment": "Cytotoxicity against HEK293 cells assessed as reduction in cell viability after 6 hrs by ATP lite assay", "type": "cell-based", "details": "human"}, "[2]": {"experiment": "Cmax in C57BL/6J mouse liver at 30 mg/kg, po by LC-MS analysis", "type": "ADME, organism-based", "design": "dose 30 mg/kg, route oral", "outline": "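Healthy C57BL/6 mice, groups of 15, given a single oral dose (0.3, 1, 3, 10 or 30 mg/kg) in 20% HP-β-CD. Blood drawn at 0.5 h. Three mice per group sacrificed at 0.5, 1, 2, 4 or 7 h, and compound in plasma and liver measured by LC−MS. Values rounded to whole numbers.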"}, "[3]": {"experiment": "AUC (0 to last) in C57BL/6J mouse liver at 3 mg/kg, po by LC-MS analysis", "type": "ADME, organism-based", "details": "in vivo", "outline": "(§1)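 Healthy C57BL/6 mice were dosed once by mouth at 0.3, 1, 3, 10 or 30 mg/kg in 20% HP-β-CD, in groups of 15 per dose. Three mice per group were sacrificed at 0.5, 1, 2, 4 or 7 h, and plasma and liver compound levels were measured by LC–MS. Values were rounded to whole numbers.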"}, "[4]": {"experiment": "AUC (0 to last) in C57BL/6J mouse liver at 30 mg/kg, po by LC-MS analysis", "type": "ADME, organism-based", "details": "in vivo", "outline": "as §1"}, "Plasma [5]": {"test_system": "Plasma", "experiment": "Induction of IFNalpha levels in C57BL/6J mouse plasma at 10 mg/kg, po by ELISA", "type": "functional"}, "Liver [6]": {"test_system": "Liver", "experiment": "Induction of IFNalpha levels in C57BL/6J mouse liver at 0.3 mg/kg, po by ELISA (reference value: 30 pg/g)", "type": "functional"}, "Liver [7]": {"test_system": "Liver", "experiment": "Induction of IFNalpha levels in C57BL/6J mouse liver at 30 mg/kg, po by ELISA (reference value: 30 pg/g)", "type": "functional"}, "Plasma [8]": {"test_system": "Plasma", "experiment": "Upregulation of IP-10 mRNA expression levels in C57BL/6J mouse plasma at 30 mg/kg, po by RT-qPCR analysis (reference value: 1)", "type": "functional"}, "Liver [9]": {"test_system": "Liver", "experiment": "Effect on cytokine profile in C57BL/6J mouse liver assessed as IL-12p70 levels at 1 mg/kg, po by multiplex assay (reference value: 5 pg/g)", "type": "functional, organism-based", "outline": "(§2)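 Single oral gavage in 20% HP-β-CD to healthy C57BL/6 mice, groups of 15 at 0.3, 1, 3, 10 or 30 mg/kg. Three mice per group sacrificed at 0.5, 1, 2, 4 or 7 h. Plasma and liver cytokines by multiplex, maximum level reported, rounded to nearest multiple of 5.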"}, "Plasma [10]": {"test_system": "Plasma", "experiment": "Effect on cytokine profile in C57BL/6J mouse plasma assessed as IFNgamma levels at 0.3 mg/kg, po by multiplex assay", "type": "functional, organism-based", "outline": "as §2"}, "Plasma [11]": {"test_system": "Plasma", "experiment": "Effect on cytokine profile in C57BL/6J mouse plasma assessed as IFNgamma levels at 1 mg/kg, po by multiplex assay", "type": "functional, organism-based", "outline": "as §2"}, "Plasma [12]": {"test_system": "Plasma", "experiment": "Effect on cytokine profile in C57BL/6J mouse plasma assessed as IFNgamma levels at 10 mg/kg, po by multiplex assay", "type": "functional", "outline": "as §2"}, "Plasma [13]": {"test_system": "Plasma", "experiment": "Proinflammatory activity in C57BL/6J mouse plasma assessed as IL-1beta levels at 3 mg/kg, po by multiplex assay (reference value: 60 pg/ml)", "type": "functional"}, "Liver [14]": {"test_system": "Liver", "experiment": "Proinflammatory activity in C57BL/6J mouse liver assessed as IL-1beta levels at 0.3 mg/kg, po by multiplex assay", "type": "functional"}, "Liver [15]": {"test_system": "Liver", "experiment": "Proinflammatory activity in C57BL/6J mouse liver assessed as CXCL-1 levels at 30 mg/kg, po by multiplex assay (reference value: 25 pg/g)", "type": "functional"}, "Liver [16]": {"test_system": "Liver", "experiment": "Proinflammatory activity in C57BL/6J mouse liver assessed as IL-6 levels at 1 mg/kg, po by multiplex assay (reference value: 10 pg/g)", "type": "functional"}, "Liver [17]": {"test_system": "Liver", "experiment": "Anti-inflammatory activity in C57BL/6J mouse liver assessed as IL-10 levels at 30 mg/kg, po by multiplex assay (reference value: 2 pg/g)", "type": "functional", "outline": "as §2"}, "[18]": {"experiment": "Cmax in cynomolgus monkey plasma at 1 mg/kg, po by LC-MS analysis", "type": "ADME, organism-based, Macaca fascicularis", "design": "dose 1 mg/kg, route oral", "outline": "(§3)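 Healthy cynomolgus monkeys received oral doses of 1, 3, 9 and 30 mg/kg, with a 2-week wash-out between doses. Systemic compound concentrations by LC−MS at 0.25, 0.5, 1, 2, 4, 8 and 24 h postdose.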"}, "[19]": {"experiment": "Cmax in cynomolgus monkey plasma at 30 mg/kg, po by LC-MS analysis", "type": "ADME, organism-based, Macaca fascicularis", "design": "dose 30 mg/kg, route oral", "outline": "as §3"}, "Cynomolgus monkey [20]": {"test_system": "Cynomolgus monkey", "experiment": "Plasma concentration in cynomolgus monkey at 9 mg/kg, po by LC-MS analysis", "type": "ADME, organism-based, Macaca fascicularis", "details": "in vivo"}, "Cynomolgus monkey [21]": {"test_system": "Cynomolgus monkey", "experiment": "Effect on cytokine profile in cynomolgus monkey plasma assessed as IL-12P70 levels at 30 mg/kg, po after 24 hrs by Luminex assay (reference value: 2.17 pg/ml)", "type": "functional, Macaca fascicularis", "outline": "(§4)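 Healthy cynomolgus monkeys given single oral doses of 1, 3, 9 and 30 mg/kg, with a 2-week wash-out planned between doses. Systemic cytokine levels in plasma were sampled at 0.5, 1, 2, 4, 9 and 24 h postdose.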"}, "Cynomolgus monkey [22]": {"test_system": "Cynomolgus monkey", "experiment": "Effect on cytokine profile in cynomolgus monkey plasma assessed as IL-15 levels at 9 mg/kg, po after 24 hrs by Luminex assay (reference value: 20 pg/ml)", "type": "functional, Macaca fascicularis", "outline": "as §4"}, "Cynomolgus monkey [23]": {"test_system": "Cynomolgus monkey", "experiment": "Proinflammatory activity in cynomolgus monkey plasma assessed as IL-8 levels at 3 mg/kg, po after 24 hrs by Luminex assay (reference value: 430 pg/ml)", "type": "functional, Macaca fascicularis"}, "Cynomolgus monkey [24]": {"test_system": "Cynomolgus monkey", "experiment": "Proinflammatory activity in cynomolgus monkey plasma assessed as IL-8 levels at 9 mg/kg, po after 24 hrs by Luminex assay (reference value: 430 pg/ml)", "type": "functional, Macaca fascicularis"}, "Cynomolgus monkey [25]": {"test_system": "Cynomolgus monkey", "experiment": "Activation of monocytes in cynomolgus monkey plasma assessed as upregulation of IL1Ra levels at 1 mg/kg, po after 24 hrs by Luminex assay (reference value: 320 pg/ml)", "type": "functional, Macaca fascicularis"}, "Cynomolgus monkey [26]": {"test_system": "Cynomolgus monkey", "experiment": "Activation of monocytes in cynomolgus monkey plasma assessed as upregulation of IL1Ra levels at 30 mg/kg, po after 24 hrs by Luminex assay (reference value: 320 pg/ml)", "type": "functional, Macaca fascicularis"}, "Cynomolgus monkey [27]": {"test_system": "Cynomolgus monkey", "experiment": "Activation of monocytes in cynomolgus monkey plasma assessed as upregulation of MIP1 levels at 30 mg/kg, po after 24 hrs by Luminex assay (reference value: 37 pg/ml)", "type": "functional, Macaca fascicularis"}, "Cynomolgus monkey [28]": {"test_system": "Cynomolgus monkey", "experiment": "Induction of ISG response in cynomolgus monkey plasma assessed as upregulation of Oas1b mRNA expression at 9 mg/kg, po after 24 hrs by Fluidigm RT-qPCR analysis (reference value: 1)", "type": "functional, Macaca fascicularis", "outline": "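Cynomolgus monkeys, single oral doses of 1, 3, 9 and 30 mg/kg with a planned 2-week wash-out between doses. Systemic ISG (ISG15, Mx1, OAS1) mRNA was measured by Fluidigm RT-qPCR at 1, 2, 4, 8 and 24 h postdose.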"}, "Cynomolgus monkey [29]": {"test_system": "Cynomolgus monkey", "experiment": "Upregulation of Tlr7 expression in cynomolgus monkey plasma at 1 mg/kg, po after 24 hrs by Fluidigm RT-qPCR analysis (reference value: 1.8)", "type": "functional, Macaca fascicularis"}, "Cynomolgus monkey [30]": {"test_system": "Cynomolgus monkey", "experiment": "Upregulation of Tlr7 expression in cynomolgus monkey plasma at 30 mg/kg, po after 24 hrs by Fluidigm RT-qPCR analysis (reference value: 1.8)", "type": "functional, Macaca fascicularis"}, "Hepatocyte": {"test_system": "Hepatocyte", "experiment": "Toxicity in human primary hepatocytes infected with HBV genotype C for 12 days followed by exposure to conditioned supernatant from at 5 uM compound treated PBMCs assessed as increase in AST level measured after 42 days relative to untreated control", "type": "cell-based", "details": "1008 h"}}, "data": [{"smiles": "CCC[C@@H](CCO)Nc1nc(N)nc2c(F)cccc12", "values": [{"measurement": "CC50 at 6 h", "setting": "[1]", "value": "> 24", "unit": "µM"}, {"measurement": "Cmax", "setting": "[2]", "value": 7610, "unit": "ng/g"}, {"measurement": "AUClast", "setting": "[3]", "value": 362, "unit": "ng·h/g"}, {"measurement": "AUClast", "setting": "[4]", "value": 7160, "unit": "ng·h/g"}, {"measurement": "Activity", "setting": "Plasma [5]", "value": ">3200", "unit": "pg/mL"}, {"measurement": "Activity", "setting": "Liver [6]", "value": 100, "unit": "pg/g"}, {"measurement": "Activity", "setting": "Liver [7]", "value": 955, "unit": "pg/g"}, {"measurement": "fold change (FC)", "setting": "Plasma [8]", "value": 1100}, {"measurement": "Activity", "setting": "Liver [9]", "value": "Below limit of detection"}, {"measurement": "Activity", "setting": "Plasma [10]", "value": "Below limit of detection"}, {"measurement": "Activity", "setting": "Plasma [11]", "value": "Below limit of detection"}, {"measurement": "Activity", "setting": "Plasma [12]", "value": 295, "unit": "pg/mL"}, {"measurement": "Activity", "setting": "Plasma [13]", "value": 40, "unit": "pg/mL"}, {"measurement": "Activity", "setting": "Liver [14]", "value": 9765, "unit": "pg/g"}, {"measurement": "Activity", "setting": "Liver [15]", "value": ">83333", "unit": "pg/g"}, {"measurement": "Activity", "setting": "Liver [16]", "value": 905, "unit": "pg/g"}, {"measurement": "Activity", "setting": "Liver [17]", "value": 5185, "unit": "pg/g"}, {"measurement": "Cmax", "setting": "[18]", "value": 38, "unit": "ng/mL"}, {"measurement": "Cmax", "setting": "[19]", "value": 2070, "unit": "ng/mL"}, {"measurement": "Cp", "setting": "Cynomolgus monkey [20]", "value": 200, "unit": "ng/mL"}, {"measurement": "Activity", "setting": "Cynomolgus monkey [21]", "value": 10.1, "unit": "pg/mL"}, {"measurement": "Activity", "setting": "Cynomolgus monkey [22]", "value": 75, "unit": "pg/mL"}, {"measurement": "Activity", "setting": "Cynomolgus monkey [23]", "value": 1505, "unit": "pg/mL"}, {"measurement": "Activity", "setting": "Cynomolgus monkey [24]", "value": 1640, "unit": "pg/mL"}, {"measurement": "Activity", "setting": "Cynomolgus monkey [25]", "value": 805, "unit": "pg/mL"}, {"measurement": "Activity", "setting": "Cynomolgus monkey [26]", "value": 2970, "unit": "pg/mL"}, {"measurement": "Activity", "setting": "Cynomolgus monkey [27]", "value": 560, "unit": "pg/mL"}, {"measurement": "fold change (FC)", "setting": "Cynomolgus monkey [28]", "value": 260}, {"measurement": "fold change (FC)", "setting": "Cynomolgus monkey [29]", "value": 4.8}, {"measurement": "fold change (FC)", "setting": "Cynomolgus monkey [30]", "value": 4.2}, {"measurement": "fold change (FC)", "setting": "Hepatocyte", "value": 2.6}]}]}
